Shown are actives, neighbours in structure and some others; about 1% of the full set was active somewhere.
NALP3 yeast inh – inhibitors of NALP3 inflammasome in yeast; inhibition, % at 10 µM; Yeast reconstituted NLRP3/ASC/caspase-1, beta-gal luminescence, 24 h; hit rate 0.39% among 330,000;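 active means inhibition of 50% or more; inactive means inhibition below 50%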
NALP1 yeast inh – NALP1 inhibition | S. cerevisiae NALP1/ASC/caspase-1 growth, X-gal OD620, 72 h | inhibition, % at 10 µM | hit rate 0.61% among 280,000 | AID 2071; in the data active means inhibition mostly above about 24%, no sharp cut-off; inactive means mostly below about 32%
T cell HTS – T cell immune modulation candidate. hit rate 0.068% among 330,000. 2C CD8+ T cell-vesicle binding, flow cytometry; active compounds read low. response (vesicle binding), % at 7 µM;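 active means response, share of CD8 T cells binding vesicles, and their 90th percentile fluorescence all below set limits, cut at about 80% in these data, passing the limit was not always enough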;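 further: values below 100% mean blocked vesicle binding to the CD8+ T cells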
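System: murine 2C transgenic CD8+ T lymphocytes; also added: QL9-loaded Drosophila micro-vesicles; times: binding 1.5 h at 37 °C; measured by: flow cytometry, PE anti-B7-1 (FL2) versus Alexa647 anti-CD8 (FL8), PFA-fixed; control set: Peptide-free naked vesicles (low) and QL9 vesicles with 0.7% DMSO vehicle (high)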
A1 inh – inhibitors of the anti-apoptotic protein A1, read as caspase activation; MEF A1-2A-BIM cells, Caspase-Glo 3/7 luminescence, 3 h; percent of clofoctol response, vehicle zero; caspase activation, % (no concentration beside the values); hit rate 0.066% among 330,000; AID 2462;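 active means over half of replicate activation scores above 10%, or exactly half above 10 with the replicate mean above 10; inconclusive means replicate mean below 10 yet half the replicates above 10; inactive means over half of replicates below 10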
NALP3 yeast conf – NALP3 inhibition confirmation in yeast; yeast expressing human NALP3, luminescence; shares compounds with NALP3 yeast inh; hit rate 81% among 1,300; AID 435006; inhibition, % at 10 µM; in the data active means inhibition above about 48%
Casp1 ASC ctr – active in yeast caspase-1-ASC counter-screen for NALP3 inhibitors; hit rate 66% among 1,000; inhibition, % at 10 µM; shares compounds with NALP3 yeast inh; yeast expressing Caspase-1-ASC, luminescence counter screen; AID 488784
NALP3 retest – yeast NALP3 inhibition, confirmed on retest; shares compounds with NALP3 yeast inh; yeast expressing human NALP3, luminescence read-out; inhibition, % at 10 µM; hit rate 53% among 1,000; AID 488794
Of the large screens only hits and unclear results are named; the others gave an inactive call (follow-up assays come after a bar, where shown). Unless noted, no stated cut-off is given here; in the data, active means inhibition above about 50%; inactive means the rest.

Cc1ccc(-c2cnn(-c3cccc(C(F)(F)F)c3)c2N)cc1	NALP3 yeast inh 57 | NALP3 yeast conf 66 | Casp1 ASC ctr inactive | NALP3 retest inactive
Cc1occc1C(=O)NC(C)C12CC3CC(CC(C3)C1)C2 (stereo not given)	none
C/C(=N/Nc1ncc(Br)cn1)c1ccc(Br)cc1	NALP3 yeast inh 54.8 | NALP3 yeast conf 70.3 | Casp1 ASC ctr 60.8 | NALP3 retest 51.8
Cc1ccc2oc(C(=O)N3CCCCCC3)c(C)c2c1	NALP3 yeast inh 53.3 | NALP3 yeast conf 62.1 | Casp1 ASC ctr 59.0 | NALP3 retest 52.3
Cn1c(CNC(=O)C(Cc2ccccc2)NC(=O)c2ccccc2F)cc(=O)n(C)c1=O (stereo not given)	none
CCc1cc(C(=O)Nc2cc(S(=O)(=O)N(CC)CC)ccc2N2CCOCC2)sc1C	none (no result: NALP1 yeast inh)
O=C(Oc1c(Cl)cc(Cl)c2cccnc12)c1cccs1	NALP3 yeast inh 61 | NALP3 yeast conf 70 | Casp1 ASC ctr 83 | NALP3 retest 81
CC(=O)N1N=C(c2ccc3ccccc3c2)OC1(C)C	NALP3 yeast inh 63.1, NALP1 yeast inh 60.3 | NALP3 yeast conf inactive
CCCOc1ncnc2c1[nH]c1ccccc12	NALP3 yeast inh 74 | NALP3 yeast conf 88 | Casp1 ASC ctr 81 | NALP3 retest 76
COc1ccc2cc(C(=O)NCc3ccccc3CN3CCCC3)ccc2c1	none (no result: NALP1 yeast inh)
CCOC(=O)c1ccc(NC(=S)N(CCCN(CC)CC)Cc2ccco2)cc1	none
COCCNC(=O)CN(C(=O)CCC(=O)Nc1ccccn1)c1ccc(C)cc1C	none
Cc1ccccc1N1C(=O)c2sc3nc4c(c(=O)n3c2C1=O)CCC4	none
O=C(CN1CCCCCCC1)Nc1cc(Cl)cc(Cl)c1	NALP3 yeast inh 51.0 | NALP3 yeast conf inactive
COc1ccc(NC(=O)C#Cc2ccccc2)cc1	NALP3 yeast inh 66.9 | NALP3 yeast conf 76.0 | Casp1 ASC ctr inactive | NALP3 retest 62.1
COC(=O)c1ccc(Nc2c([N+](=O)[O-])ccc3nonc23)cc1	none
O=C(OCCc1cc2ccccc2c(=O)o1)c1ccc2c(c1)OCO2	none (no result: NALP1 yeast inh)
Clc1ccc2nc(CSc3nc4ccccc4o3)cn2c1	NALP3 yeast inh 57 | NALP3 yeast conf 73 | Casp1 ASC ctr 69 | NALP3 retest 60
CSCc1cc(N2CCOCC2)nc(SCc2ccc(Cl)c(Cl)c2)n1	none
COc1ccccc1OCc1cc(C(=O)N2CCN(C)C(c3ccccc3)C2)no1 (stereo not given)	none
CCN(CC)c1ccc(NC(=O)COc2ccc(C)cc2)cc1	none | NALP3 yeast conf inactive | Casp1 ASC ctr inactive | NALP3 retest inactive
O=C(Nc1ccccn1)Nc1ccccc1Cl	NALP3 yeast inh 66.4 | NALP3 yeast conf 72.3 | Casp1 ASC ctr 61.0 | NALP3 retest inactive
CCCCCNC(=O)C(=O)C1C(=O)Nc2ccccc21 (stereo not given)	NALP3 yeast inh 52.3 (no result: NALP1 yeast inh) | NALP3 yeast conf 70.7 | Casp1 ASC ctr inactive | NALP3 retest 51.1
C=CCn1c(SCC(=O)Nc2nnc(CC)s2)nnc1-c1ccncc1	none
CC(C)(c1cc(Br)c(O)c(Br)c1)c1cc(Br)c(O)c(Br)c1	NALP3 yeast inh 53 (no result: NALP1 yeast inh) | NALP3 yeast conf 49
Cc1ccc(C)c(C(=O)NC(C)c2ccc(-n3ccnc3)cc2)c1 (stereo not given)	none
Cc1c(Cc2ccccc2)sc(NC(=O)c2ccco2)c1C(N)=O	NALP3 yeast inh 85 | NALP3 yeast conf 92 | Casp1 ASC ctr 95 | NALP3 retest 86
Cc1nc2ccc(Nc3nc4cc(S(=O)(=O)N5CCOCC5)ccc4o3)cc2s1	none | NALP3 yeast conf inactive | Casp1 ASC ctr inactive | NALP3 retest inactive
CCCCC[C@@H]1C=C(C(=O)O)[C@H](c2ccc(F)cc2)N1S(=O)(=O)c1ccc(C)cc1	none (no result: NALP1 yeast inh)
CCCCN(C(=O)C1=NN(c2ccccc2)C(=O)CC1)c1c(N)n(CC(C)C)c(=O)[nH]c1=O	none (no result: NALP1 yeast inh)
Brc1ccc(-c2cn3c(n2)SCC3)cc1	NALP3 yeast inh 59.0 | NALP3 yeast conf 63.7 | Casp1 ASC ctr 62.8 | NALP3 retest 61.2
O=C(COC(=O)CCS(=O)(=O)c1ccccc1)Nc1ccc(N2CCCCC2)cc1	none (no result: NALP1 yeast inh)
CCN(CC)c1ccc(NC(=O)c2ccc(S(=O)(=O)N3CCOCC3)cc2)cc1	none (no result: NALP1 yeast inh)
Oc1c(Cl)cc(Cl)cc1CNc1ccccn1	NALP3 yeast inh 51.7 (no result: T cell HTS, A1 inh) | NALP3 yeast conf 67.2 | Casp1 ASC ctr inactive | NALP3 retest inactive
CN1CCN(Cn2cc(/C=C/C(=O)c3ccccc3)c3ccccc32)CC1	NALP3 yeast inh 67 | NALP3 yeast conf 74
COc1cccc2cc(-c3nc4ccccc4[nH]3)c(=O)oc12	NALP3 yeast inh 57.0 | NALP3 yeast conf 53.9 | Casp1 ASC ctr inactive | NALP3 retest inactive
Cc1c(C(=O)N2CCCCC2)oc2ccc(Br)cc12	none (no result: NALP1 yeast inh)
CC(C)(C)C(=O)COC(=O)c1ccc(O)cc1	none
Cc1ccc(C(=O)NC(C)C2CC3CCC2C3)c(C)c1 (stereo not given)	none
COC(=O)c1sccc1NC(=O)c1ccc(Br)o1	NALP3 yeast inh 52.6 | NALP3 yeast conf inactive | Casp1 ASC ctr inactive | NALP3 retest inactive
CN1c2ccccc2Sc2cc(N)ccc21	NALP3 yeast inh 64.3, NALP1 yeast inh 51.8 | NALP3 yeast conf inactive | Casp1 ASC ctr 73.6 | NALP3 retest 61.1
CC(C)=CCc1c(O)cc2oc3c(CC=C(C)C)c(O)c(O)c(CC=C(C)C)c3c(=O)c2c1O	NALP3 yeast inh 55.7 | NALP3 yeast conf 73.7 | Casp1 ASC ctr 51.0 | NALP3 retest inactive
COc1cc(C(=O)N2CCN(c3ccccn3)CC2)cc(OC)c1OC	none
CCC1Oc2ccc(C)cc2N(CC(=O)NCCCN2CCOCC2)C1=O (stereo not given)	none
CC(=O)N(/N=C1\Sc2ccccc2C1=O)c1cccc(C)c1	NALP3 yeast inh 54 | NALP3 yeast conf 64 | Casp1 ASC ctr inactive | NALP3 retest inactive
CCOc1ccccc1C(=O)Nc1ccccc1O	NALP3 yeast inh 54.2 | NALP3 yeast conf 57.0 | Casp1 ASC ctr 55.9 | NALP3 retest 54.8
CC1=CC(C)(C)Nc2ccc(OC(=O)CN3C(=O)c4cccc5cccc(c45)C3=O)cc21	none (no result: NALP3 yeast inh)
COc1ccc(NS(=O)(=O)c2ccc(N3CCOCC3)c(N)c2)cc1	none (no result: NALP1 yeast inh)
COc1cc(CNCCc2ccccc2)cc(Br)c1OCC(=O)Nc1ccccc1C	NALP3 yeast inh 53.9 | NALP3 yeast conf inactive | Casp1 ASC ctr inactive | NALP3 retest inactive
COc1ccccc1OCCCc1c(C)n[nH]c1C	NALP3 yeast inh 51.4, NALP1 yeast inh 42.6 | NALP3 yeast conf 88.2 | Casp1 ASC ctr 94.6 | NALP3 retest 80.8
CC1(C)CC(=O)C2=C(C1)OC1=C(C(=O)CC(C)(C)C1)C2c1ccc(O)c([N+](=O)[O-])c1	none
CCOC(=O)c1sc2nc(C)nc(N3CCN(S(=O)(=O)c4ccccc4)CC3)c2c1C	none (no result: NALP1 yeast inh)
CN1CCN(S(=O)(=O)c2cccs2)CC1	none
CC(C)COC(=O)N1CCN(S(=O)(=O)c2ccc3c(c2)CCC3)CC1	NALP3 yeast inh 52.6 (no result: NALP1 yeast inh) | NALP3 yeast conf 51.5 | Casp1 ASC ctr inactive | NALP3 retest inactive

Source: PubChem BioAssay
